From ChEMBL document CHEMBL3861958, “Synthesis and anticholinesterase activity of coumarin-3-carboxamides bearing tryptamine moiety” (Eur J Med Chem, 2016)

Legend:
Cholinesterase = Cholinesterase (Equus caballus, UniProt P81908); experiment: Inhibition of equine serum BuChE using butyrylthiocholine iodide as substrate measured for 2 mins by Ellman's method
How it was run: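 Ellman assay with equine serum BuChE (enzyme solution 2 U/mL added) in 0.1 M phosphate buffer pH 8.0 with DTNB. Compounds in 1:9 DMSO/ethanol, tested at four concentrations spanning 20–80% inhibition. Reaction started with butyrylthiocholine iodide (0.15 M stock). A412 followed for 2 min at 30 s intervals. IC50 read graphically from log concentration vs % inhibition. Quadruplicates.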

Acetylcholinesterase [1] = target: T1, Acetylcholinesterase (Electrophorus electricus, UniProt O42275); experiment: Mixed-type inhibition of electric eel AChE using acetylthiocholine iodide as substrate measured for 2 mins by Lineweaver-Burk plot analysis
T1 sequence (O42275 whole entry): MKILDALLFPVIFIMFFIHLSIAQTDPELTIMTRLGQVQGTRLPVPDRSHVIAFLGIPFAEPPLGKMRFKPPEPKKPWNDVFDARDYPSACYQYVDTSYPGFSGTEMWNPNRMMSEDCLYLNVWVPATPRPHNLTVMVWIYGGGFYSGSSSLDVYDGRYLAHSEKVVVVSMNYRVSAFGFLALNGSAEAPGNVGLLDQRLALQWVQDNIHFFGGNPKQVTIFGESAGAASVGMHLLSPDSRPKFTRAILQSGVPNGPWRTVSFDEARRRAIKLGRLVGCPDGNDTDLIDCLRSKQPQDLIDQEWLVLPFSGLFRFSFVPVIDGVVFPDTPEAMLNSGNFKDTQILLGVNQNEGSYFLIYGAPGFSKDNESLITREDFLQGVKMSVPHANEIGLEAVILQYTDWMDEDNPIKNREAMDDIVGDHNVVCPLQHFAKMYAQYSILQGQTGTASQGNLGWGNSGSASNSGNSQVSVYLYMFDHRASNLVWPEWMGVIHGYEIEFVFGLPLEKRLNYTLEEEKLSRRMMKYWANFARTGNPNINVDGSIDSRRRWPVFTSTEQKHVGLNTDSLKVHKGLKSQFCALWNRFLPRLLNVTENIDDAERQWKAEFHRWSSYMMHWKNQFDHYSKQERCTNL
How it was run: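 Kinetics used electric eel AChE (type V-S, enzyme solution 2 U/mL added) under the Ellman conditions: 0.1 M phosphate pH 8.0, DTNB, A412. Initial velocities measured across varied acetylthiocholine concentrations at inhibitor 0, 0.069, 0.206 and 0.618 μM. 1/v plotted against 1/[S] (Lineweaver-Burk) to assign inhibition type. Ki taken from a secondary plot.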

Acetylcholinesterase [2] = target: T1, Acetylcholinesterase; experiment: Inhibition of electric eel AChE using acetylthiocholine iodide as substrate measured for 2 mins by Ellman's method

Chain of Cholinesterase (P81908 whole entry): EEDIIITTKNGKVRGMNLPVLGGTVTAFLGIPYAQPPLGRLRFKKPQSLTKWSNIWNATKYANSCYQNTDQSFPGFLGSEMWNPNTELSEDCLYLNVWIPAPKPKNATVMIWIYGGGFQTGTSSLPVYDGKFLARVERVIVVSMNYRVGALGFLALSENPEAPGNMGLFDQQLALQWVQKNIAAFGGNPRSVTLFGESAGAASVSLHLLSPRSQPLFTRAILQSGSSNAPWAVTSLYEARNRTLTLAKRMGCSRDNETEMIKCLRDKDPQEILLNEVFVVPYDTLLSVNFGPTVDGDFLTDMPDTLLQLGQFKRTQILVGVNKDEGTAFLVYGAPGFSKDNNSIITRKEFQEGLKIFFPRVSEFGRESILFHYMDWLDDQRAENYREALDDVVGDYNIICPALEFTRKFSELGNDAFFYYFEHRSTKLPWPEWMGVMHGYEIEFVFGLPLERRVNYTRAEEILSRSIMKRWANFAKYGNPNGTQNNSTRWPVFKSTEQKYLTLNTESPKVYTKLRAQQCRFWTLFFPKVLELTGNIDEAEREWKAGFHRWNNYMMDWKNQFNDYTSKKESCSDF

| SMILES | IC50 (Cholinesterase) [µM] | Ki (Acetylcholinesterase [1]) [nM] | IC50 (Acetylcholinesterase [2]) [µM] |
| --- | --- | --- | --- |
| O=C(NCCc1c[nH]c2ccccc12)c1cc2ccc(OCc3ccc(F)cc3)cc2oc1=O | 29.7 | 490 | 0.16 |
| O=C(NCCc1c[nH]c2ccccc12)c1cc2ccc(OCc3ccc(Cl)c(Cl)c3)cc2oc1=O | > 100 |  | 31.5 |
| COc1cccc2cc(C(=O)NCCc3c[nH]c4ccccc34)c(=O)oc12 | 20.1 |  | 2.8 |
| O=C(NCCc1c[nH]c2ccccc12)c1cc2ccc(OCc3ccc(Cl)cc3)cc2oc1=O | > 100 |  | 12.4 |
| O=C(NCCc1c[nH]c2ccccc12)c1cc2ccc(OCc3ccccc3Cl)cc2oc1=O | > 100 |  | 22.5 |
| O=C(NCCc1c[nH]c2ccccc12)c1cc2ccc(O)cc2oc1=O | > 100 |  | > 100 |
| O=C(NCCc1c[nH]c2ccccc12)c1cc2ccc(OCc3cccc(Cl)c3Cl)cc2oc1=O | > 100 |  | > 100 |
| O=C(NCCc1c[nH]c2ccccc12)c1cc2ccc(OCc3cccc(F)c3)cc2oc1=O | 27.8 |  | 2.5 |
| O=C(NCCc1c[nH]c2ccccc12)c1cc2ccc(OCc3ccccc3F)cc2oc1=O | 27.5 |  | 2.5 |
| O=C(NCCc1c[nH]c2ccccc12)c1cc2cc(Br)ccc2oc1=O | > 100 |  | > 100 |
| COc1ccc2cc(C(=O)NCCc3c[nH]c4ccccc34)c(=O)oc2c1 | 34.6 |  | 3.5 |
| O=C(NCCc1c[nH]c2ccccc12)c1cc2ccc(OCc3ccccc3)cc2oc1=O | 16.2 |  | 1.5 |
| O=C(NCCc1c[nH]c2ccccc12)c1cc2ccccc2oc1=O | 50.5 |  | 5.9 |
| CCCOc1ccc2cc(C(=O)NCCc3c[nH]c4ccccc34)c(=O)oc2c1 | > 100 |  | 18.7 |
| CCOc1ccc2cc(C(=O)NCCc3c[nH]c4ccccc34)c(=O)oc2c1 | > 100 |  | 43.8 |
